Assay results published in ChEMBL document CHEMBL4609999, “Novel alkoxyamide-based histone deacetylase inhibitors reverse cisplatin resistance in chemoresistant cancer cells” (Bioorg Med Chem, 2020).
The source made the active and inactive calls. No cut-off for these calls is given here.

Tests used:
[1] = target: Histone deacetylase; assay: Inhibition of HDAC in human A2780 cells; assay type: cell-based
[2] = system: A2780; assay: Cytotoxicity against human A2780 cells assessed as reduction in cell viability by MTT assay; assay type: functional, cell-based
[3] = target: Histone deacetylase 4 (Homo sapiens, UniProt P56524); assay: Inhibition of recombinant human HDAC4
[4] = target: Histone deacetylase; assay: Inhibition of HDAC in human Cal27 cells; assay type: cell-based; conditions: cal-27
[5] = system: CAL-27; assay: Cytotoxicity against human CAL27 cells assessed as reduction in cell viability by MTT assay; assay type: functional, cell-based
[6] = target: T1, Protein deacetylase HDAC6 (Homo sapiens, UniProt Q9UBN7); assay: Inhibition of recombinant human HDAC6
T1 sequence (Q9UBN7 whole entry): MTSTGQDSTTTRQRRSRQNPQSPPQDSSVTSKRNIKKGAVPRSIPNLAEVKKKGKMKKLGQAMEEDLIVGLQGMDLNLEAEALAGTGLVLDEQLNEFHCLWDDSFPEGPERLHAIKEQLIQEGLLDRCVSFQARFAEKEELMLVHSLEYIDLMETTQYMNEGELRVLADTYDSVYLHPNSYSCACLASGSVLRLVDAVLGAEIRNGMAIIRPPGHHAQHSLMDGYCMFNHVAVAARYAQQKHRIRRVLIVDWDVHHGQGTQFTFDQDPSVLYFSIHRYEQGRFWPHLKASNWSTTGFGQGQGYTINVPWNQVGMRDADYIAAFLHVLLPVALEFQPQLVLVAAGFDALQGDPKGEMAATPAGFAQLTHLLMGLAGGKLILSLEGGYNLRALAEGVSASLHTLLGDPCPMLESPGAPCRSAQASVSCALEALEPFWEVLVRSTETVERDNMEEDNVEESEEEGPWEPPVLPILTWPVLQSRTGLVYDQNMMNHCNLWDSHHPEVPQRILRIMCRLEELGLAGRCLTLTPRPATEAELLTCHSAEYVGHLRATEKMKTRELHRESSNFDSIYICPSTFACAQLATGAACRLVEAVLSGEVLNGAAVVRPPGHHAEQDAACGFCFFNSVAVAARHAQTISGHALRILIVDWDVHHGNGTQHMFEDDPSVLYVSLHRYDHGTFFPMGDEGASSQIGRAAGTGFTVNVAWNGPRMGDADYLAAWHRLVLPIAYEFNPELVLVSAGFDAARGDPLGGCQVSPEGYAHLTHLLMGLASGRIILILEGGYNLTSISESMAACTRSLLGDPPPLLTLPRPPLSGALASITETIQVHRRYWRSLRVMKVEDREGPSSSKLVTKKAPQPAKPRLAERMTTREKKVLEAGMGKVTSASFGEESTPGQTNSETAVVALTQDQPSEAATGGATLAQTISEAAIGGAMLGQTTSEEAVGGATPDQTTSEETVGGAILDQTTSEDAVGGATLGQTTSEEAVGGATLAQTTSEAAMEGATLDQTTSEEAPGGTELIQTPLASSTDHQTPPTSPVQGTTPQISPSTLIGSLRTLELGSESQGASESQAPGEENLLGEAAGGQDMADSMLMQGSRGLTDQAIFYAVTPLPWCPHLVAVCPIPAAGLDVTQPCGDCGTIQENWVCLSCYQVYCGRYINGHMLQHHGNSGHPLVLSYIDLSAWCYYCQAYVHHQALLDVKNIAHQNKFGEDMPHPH

[7] = target: Histone deacetylase 2 (Homo sapiens, UniProt Q92769); assay: Inhibition of recombinant human HDAC2
[8] = target: T2, Histone deacetylase 8 (Homo sapiens, UniProt Q9BY41); assay: Inhibition of recombinant human HDAC8
T2 sequence (Q9BY41 whole entry): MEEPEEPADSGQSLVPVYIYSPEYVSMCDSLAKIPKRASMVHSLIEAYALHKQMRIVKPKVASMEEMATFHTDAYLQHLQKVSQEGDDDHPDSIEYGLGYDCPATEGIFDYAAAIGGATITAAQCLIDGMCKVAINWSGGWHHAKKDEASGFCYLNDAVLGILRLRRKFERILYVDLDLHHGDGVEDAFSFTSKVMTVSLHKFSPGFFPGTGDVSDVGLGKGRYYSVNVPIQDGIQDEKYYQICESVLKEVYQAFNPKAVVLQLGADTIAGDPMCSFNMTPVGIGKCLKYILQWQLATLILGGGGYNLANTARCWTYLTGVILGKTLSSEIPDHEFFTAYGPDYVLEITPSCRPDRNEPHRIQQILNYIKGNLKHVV

[9] = species on record: Homo sapiens; assay: Induction of apoptosis in human Cal27CisR cells assessed as increase in caspase 3/7 activation at 0.8 uM incubated for 24 hrs by Hoechst 33342 staining based fluorescence assay; assay type: functional, cell-based
[10] = target: T3, Protein deacetylase HDAC6 (Homo sapiens) (UniProt Q9UBN7); assay: Inhibition of HDAC6 in human CAL27 cells assessed as increase in acetylated alpha-tubulin at 1.5 uM incubated for 24 hrs by immunoblot analysis; assay type: cell-based; conditions: CAL-27
T3 sequence (whole entry): T1 sequence (Q9UBN7 whole entry)
Procedure, shortened: (§1)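 Cal27 and Cal27CisR cells incubated 24 h with vehicle or with inhibitor at 1.5, 3 or 5 µM. Western blot for α-tubulin, acetyl-α-tubulin and acetyl-histone H3.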

[11] = system: CAL-27; assay: Potentiation of cisplatin-induced cytotoxicity against human CAL27 cells assessed as shift factor by measuring ratio of cisplatin IC50 to cisplatin IC50 in presence of compound at 0.4 uM incubated for 72 hrs followed by cisplatin addition and measured after 72 hrs by MTT assay; assay type: functional
Procedure, shortened: (§2)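 MTT shift assay. Cal27 cells received HDACi at 0.2, 0.4 or 1.4 µM; Cal27CisR cells received 0.8 or 6 µM. Cells were incubated 72 h with a cisplatin range. Shift factor = cisplatin IC50 alone / cisplatin IC50 with HDACi, significance by t-test (p<0.05). Pooled mean of ≥3 experiments, each in triplicate.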

[12] = target: T4, Class 1 histone deacetylase (Homo sapiens) (UniProt Q13547+O15379+Q92769+Q9BY41); assay: Inhibition of class 1 histone deacetylase in human Cal27CisR cells assessed as increase in H3 histone acetylation at 1.5 uM incubated for 24 hrs by immunoblot analysis; assay type: cell-based; procedure, shortened: as §1
[13] = system: CAL-27; assay: Induction of apoptosis in human CAL27 cells assessed as increase in caspase 3/7 activation at 0.8 uM incubated for 24 hrs by Hoechst 33342 staining based fluorescence assay; assay type: functional, cell-based
[14] = species on record: Homo sapiens; assay: Potentiation of cisplatin-induced apoptosis in human Cal27CisR cells assessed as increase in caspase 3/7 activation at 0.8 uM incubated for 24 hrs followed by cisplatin addition by Hoechst 33342 staining based fluorescence assay; assay type: functional, cell-based
Procedure, shortened: (§3)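 Cal27 cells pretreated with HDACi at 0.4, 0.8 or 2.8 µM, then 24 h more with 3 µM cisplatin. Cal27CisR cells pretreated at 0.8 or 8 µM, then 24 h with 25 µM cisplatin. 100 µM cisplatin as positive control. Active caspase 3/7 imaged by green fluorescence, nuclei counterstained with Hoechst 33342 (blue).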

[15] = target: T4, Class 1 histone deacetylase (Homo sapiens); assay: Inhibition of class 1 histone deacetylase in human CAL27 cells assessed as increase in H3 histone acetylation at 1.5 uM incubated for 24 hrs by immunoblot analysis; assay type: cell-based; conditions: CAL-27; procedure, shortened: as §1
[16] = system: CAL-27; assay: Potentiation of cisplatin-induced apoptosis in human CAL27 cells assessed as increase in caspase 3/7 activation at 0.8 uM incubated for 24 hrs followed by cisplatin addition by Hoechst 33342 staining based fluorescence assay; assay type: functional, cell-based; procedure, shortened: as §3
[17] = target: T3, Protein deacetylase HDAC6 (Homo sapiens); assay: Inhibition of HDAC6 in human Cal27CisR cells assessed as increase in acetylated alpha-tubulin at 1.5 uM incubated for 24 hrs by immunoblot analysis; assay type: cell-based; procedure, shortened: as §1
[18] = Potentiation of cisplatin-induced cytotoxicity against human Cal27CisR cells assessed as shift factor by measuring ratio of cisplatin IC50 to cisplatin IC50 in presence of compound at 0.8 uM incubated for 72 hrs followed by cisplatin addition and measured after 72 hrs by MTT assay; assay type: functional; procedure, shortened: as §2

Sequence of Histone deacetylase 4 (P56524 whole entry): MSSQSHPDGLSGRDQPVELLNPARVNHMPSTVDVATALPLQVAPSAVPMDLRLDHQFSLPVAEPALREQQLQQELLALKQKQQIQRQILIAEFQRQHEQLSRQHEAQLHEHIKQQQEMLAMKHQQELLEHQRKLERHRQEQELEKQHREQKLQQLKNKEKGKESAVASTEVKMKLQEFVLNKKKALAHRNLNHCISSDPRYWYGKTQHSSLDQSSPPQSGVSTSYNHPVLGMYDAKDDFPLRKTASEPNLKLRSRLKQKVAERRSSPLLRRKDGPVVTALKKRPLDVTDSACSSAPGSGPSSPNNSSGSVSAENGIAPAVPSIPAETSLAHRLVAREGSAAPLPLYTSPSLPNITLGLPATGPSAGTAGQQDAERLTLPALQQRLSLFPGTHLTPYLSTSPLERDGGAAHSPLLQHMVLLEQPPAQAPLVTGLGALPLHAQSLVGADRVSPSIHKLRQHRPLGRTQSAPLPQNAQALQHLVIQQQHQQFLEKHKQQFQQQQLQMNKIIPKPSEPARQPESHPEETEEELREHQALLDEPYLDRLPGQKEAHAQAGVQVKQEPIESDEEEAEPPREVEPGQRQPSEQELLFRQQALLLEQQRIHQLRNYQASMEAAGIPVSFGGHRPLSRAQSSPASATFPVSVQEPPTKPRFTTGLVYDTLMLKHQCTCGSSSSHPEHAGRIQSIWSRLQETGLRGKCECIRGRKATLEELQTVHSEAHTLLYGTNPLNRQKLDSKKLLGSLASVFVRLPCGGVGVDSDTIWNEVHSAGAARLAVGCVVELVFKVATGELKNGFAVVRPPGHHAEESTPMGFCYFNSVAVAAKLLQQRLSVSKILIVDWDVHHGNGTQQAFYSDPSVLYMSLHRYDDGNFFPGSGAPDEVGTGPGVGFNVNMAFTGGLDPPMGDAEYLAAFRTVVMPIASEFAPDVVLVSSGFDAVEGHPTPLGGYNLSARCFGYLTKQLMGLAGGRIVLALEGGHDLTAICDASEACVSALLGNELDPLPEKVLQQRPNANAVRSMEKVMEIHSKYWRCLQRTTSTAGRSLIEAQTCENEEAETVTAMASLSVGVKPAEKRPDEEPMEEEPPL
Sequence of Histone deacetylase 2 (Q92769 whole entry): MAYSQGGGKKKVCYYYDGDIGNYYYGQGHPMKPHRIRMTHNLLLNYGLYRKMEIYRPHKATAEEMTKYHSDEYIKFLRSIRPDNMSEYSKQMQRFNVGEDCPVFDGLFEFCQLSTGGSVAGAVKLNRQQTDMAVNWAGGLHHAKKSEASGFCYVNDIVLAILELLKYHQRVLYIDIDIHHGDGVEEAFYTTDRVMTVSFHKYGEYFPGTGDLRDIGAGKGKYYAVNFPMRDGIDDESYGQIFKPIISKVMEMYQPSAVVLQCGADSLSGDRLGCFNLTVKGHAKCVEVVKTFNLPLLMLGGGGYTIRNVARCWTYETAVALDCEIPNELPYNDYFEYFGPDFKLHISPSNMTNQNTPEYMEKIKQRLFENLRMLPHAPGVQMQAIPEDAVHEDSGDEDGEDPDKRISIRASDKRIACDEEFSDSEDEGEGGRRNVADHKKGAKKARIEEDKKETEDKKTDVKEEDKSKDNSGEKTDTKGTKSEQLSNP

| IC50 [1] [µM] | Ki [3] [µM] | IC50 [4] [µM] | Ki [6] [µM] | Ki [7] [µM] | Ki [8] [µM] | inhibition [10] | inhibition [12] | inhibition [15] | inhibition [17] | Compound | IC50 [2] [µM] | IC50 [5] [µM] | Activity [9] | PF [11] | Activity [13] | Activity [14] | Activity [16] | PF [18] |
| --- | --- | --- | --- | --- | --- | --- | --- | --- | --- | --- | --- | --- | --- | --- | --- | --- | --- | --- |
| 11 | 83.7 | 10.56 | 0.56 | 0.55 | 4.9 | – | – | – | – | O=C(CCCCCONC(=O)c1cc(C(F)(F)F)cc(C(F)(F)F)c1)NO | 30.5 | 15.8 | – | – | – | – | – | – |
| 0.93 | > 100 | 1.3 | 2.15 | 1.57 | 28.1 | – | – | – | – | CC(C)(C)c1cc(C(=O)NOCCCCCC(=O)NO)cc(C(C)(C)C)c1 | 1.55 | 1 | – | – | – | – | – | – |
| 0.17 | > 100 | 0.55 | 0.05 | 0.08 | 4.81 | Active | Active | Active | Active | Cc1cc(C)cc(C(=O)NOCCCCCC(=O)NO)c1 | 0.97 | 0.76 | Active | 3 | Active | Active | Active | 8.36 |
